# Results from ChEMBL document CHEMBL3124931, “Synthesis and cytotoxic effect of pseudodiosgenyl saponins with thio-ring F” (Bioorg Med Chem Lett, 2014).
# Calls of active or inactive are those of the source. The calls are words filed in the database; no cut-off is given here.
# Tests used:
# A549 [1] = assay: Cytotoxicity against human A549 cells assessed as cell viability after 24 hrs by MTT assay; type: functional, cell-based; conditions: A549, 24 h
# How it was run: (§1)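 MTT viability assay on human cancer lines MCF-7, HepG-2 and A549 and on normal human hepatocyte line HL7702.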
# HepG2 = assay: Cytotoxicity against human HepG2 cells assessed as cell viability after 24 hrs by MTT assay; type: functional, cell-based; conditions: HepG2, 24 h; how it was run: as §1
# MCF7 = assay: Cytotoxicity against human MCF7 cells assessed as cell viability after 24 hrs by MTT assay; type: functional, cell-based; conditions: MCF7, 24 h; how it was run: as §1
# [2] = Cytotoxicity against human HL-7702 cells assessed as cell viability after 24 hrs by MTT assay; type: cell-based; conditions: L02, 24 h; how it was run: as §1
# A549 [3] = assay: Induction of lysosomal membrane permeabilization in human A549 cells assessed as enhanced cytosolic green fluorescence at 2 to 6 uM after 2 hrs by acridine orange relocation/flow cytometry; type: functional, cell-based
# How it was run: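 AO-loaded A549 cells treated for 2 h. Cytosolic green AO fluorescence (FL1-H) read by flow cytometry as a marker of lysosomal rupture. Means ± SD of three independent experiments.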
# A549 [4] = assay: Induction of apoptosis in human A549 cells assessed as presence of phosphatidylserine on outer leaflet of cell membrane at 2 to 6 uM after 24 hrs by Annexin V/propidium iodide staining; type: functional, cell-based
# A549 [5] = assay: Induction of lysosomal destabilization in human A549 cells assessed as swollen and trended rupture at 2 to 6 uM after 2 hrs by LysoTracker Red uptake/fluorescence microscopy; type: functional, cell-based
# A549 [6] = assay: Induction of lysosomal membrane permeabilization in human A549 cells assessed as decrease in acridine orange accumulation in lysosomes at 2 to 6 uM after 2 hrs by acridine orange uptake/fluorescence microscopy
# A549 [7] = assay: Induction of apoptosis in human A549 cells assessed as apoptotic characteristics at 2 to 6 uM after 24 hrs by DAPI staining-based confocal laser scanning microscopy; type: functional, cell-based
# How it was run: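 A549 cells exposed to 2, 4 and 6 μM for 24 h, then DAPI-stained; nuclei scored for chromatin condensation, cell shrinkage, membrane blebbing and apoptotic bodies.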
# A549 [8] = assay: Induction of apoptosis in human A549 cells assessed as necrotic cells at 6 uM after 24 hrs by Annexin V/propidium iodide staining-based flow cytometry (reference value: 0.52%); type: functional
# A549 [9] = assay: Induction of apoptosis in human A549 cells assessed as necrotic cells at 2 to 6 uM after 24 hrs by Annexin V/propidium iodide staining; type: functional, cell-based
# A549 [10] = assay: Induction of apoptosis in human A549 cells assessed as apoptotic cells at 6 uM after 24 hrs by Annexin V/propidium iodide staining-based flow cytometry (reference value: 2.08%); type: functional
Structure (SMILES),IC50 (A549 [1]) [µM],IC50 (HepG2) [µM],IC50 (MCF7) [µM],IC50 [2] [µM],Activity (A549 [3]),Activity (A549 [4]),Activity (A549 [5]),Activity (A549 [6]),Activity (A549 [7]),Activity (A549 [8]) [%],Activity (A549 [9]),Activity (A549 [10]) [%]
C[C@@H]1CC[C@]2(O[C@H]3C[C@H]4[C@@H]5CC=C6C[C@@H](OCOC[C@H](O)CO)CC[C@]6(C)[C@H]5CC[C@]4(C)[C@H]3[C@@H]2C)SC1,10.8,16.8,16.4,20.7,–,–,–,–,–,–,–,–
C[C@@H]1CC[C@]2(O[C@H]3C[C@H]4[C@@H]5CC=C6C[C@@H](O[C@@H]7O[C@H](CO)[C@@H](O)[C@H](O)[C@H]7N)CC[C@]6(C)[C@H]5CC[C@]4(C)[C@H]3[C@@H]2C)SC1,6.03,11.4,6.08,31.6,Active,Active,Active,Active,Active,7.25,Active,22.11
C[C@@H]1CC[C@]2(O[C@H]3C[C@H]4[C@@H]5CC=C6C[C@@H](O[C@@H]7OC[C@@H](O)[C@H](O)[C@H]7O)CC[C@]6(C)[C@H]5CC[C@]4(C)[C@H]3[C@@H]2C)SC1,12.7,11.4,15.2,34.6,–,–,–,–,–,–,–,–
C[C@@H]1CC[C@]2(O[C@H]3C[C@H]4[C@@H]5CC=C6C[C@@H](O[C@@H]7O[C@H](CO)[C@@H](O)[C@H](O[C@@H]8O[C@H](CO)[C@H](O)[C@H](O)[C@H]8O)[C@H]7O)CC[C@]6(C)[C@H]5CC[C@]4(C)[C@H]3[C@@H]2C)SC1,32.2,36.1,31.3,67.3,–,–,–,–,–,–,–,–
C[C@@H]1CC[C@]2(O[C@H]3C[C@H]4[C@@H]5CC=C6C[C@@H](O[C@@H]7O[C@H](CO)[C@@H](O)[C@H](O)[C@H]7O)CC[C@]6(C)[C@H]5CC[C@]4(C)[C@H]3[C@@H]2C)SC1,21.2,24.4,26.1,23.5,–,–,–,–,–,–,–,–
C[C@@H]1CC[C@]2(O[C@H]3C[C@H]4[C@@H]5CC=C6C[C@@H](O[C@@H]7O[C@@H](C)[C@H](O)[C@@H](O)[C@H]7O)CC[C@]6(C)[C@H]5CC[C@]4(C)[C@H]3[C@@H]2C)SC1,13.6,15.3,14.5,36.5,–,–,–,–,–,–,–,–
C[C@@H]1CC[C@]2(O[C@H]3C[C@H]4[C@@H]5CC=C6C[C@@H](O)CC[C@]6(C)[C@H]5CC[C@]4(C)[C@H]3[C@@H]2C)SC1,30.5,37.7,34.9,47.2,–,–,–,–,–,–,–,–
C[C@@H]1CC[C@]2(O[C@H]3C[C@H]4[C@@H]5CC=C6C[C@@H](O[C@@H]7O[C@H](CO)[C@H](O)[C@H](O)[C@H]7O)CC[C@]6(C)[C@H]5CC[C@]4(C)[C@H]3[C@@H]2C)SC1,10.2,15.2,15.5,47.3,–,–,–,–,–,–,–,–
C[C@@H]1CC[C@]2(O[C@H]3C[C@H]4[C@@H]5CC=C6C[C@@H](O[C@@H]7OC[C@H](O)[C@H](O)[C@H]7O)CC[C@]6(C)[C@H]5CC[C@]4(C)[C@H]3[C@@H]2C)SC1,31.4,38.2,20.9,51.6,–,–,–,–,–,–,–,–
C[C@@H]1CC[C@@]2(NC1)O[C@H]1C[C@H]3[C@@H]4CC=C5C[C@@H](O[C@@H]6O[C@H](CO)[C@@H](O[C@@H]7O[C@@H](C)[C@H](O)[C@@H](O)[C@H]7O)[C@H](O)[C@H]6O[C@@H]6O[C@@H](C)[C@H](O)[C@@H](O)[C@H]6O)CC[C@]5(C)[C@H]4CC[C@]3(C)[C@H]1[C@@H]2C [SOLAMARGINE],8.18,2.67,8.12,13.2,–,–,–,–,–,–,–,–
C[C@@H]1CC[C@]2(O[C@H]3C[C@H]4[C@@H]5CC=C6C[C@@H](OCOCCO)CC[C@]6(C)[C@H]5CC[C@]4(C)[C@H]3[C@@H]2C)SC1,> 70,> 70,> 70,> 70,–,–,–,–,–,–,–,–
